Laboratory results reported in ChEMBL document CHEMBL5678802, “Small-molecule p21-activated kinase inhibitor PF-3758309 is a potent inhibitor of oncogenic signaling and tumor growth” (Proc Natl Acad Sci U S A, 2010).

Experiments:
[1] = tested on: Caco-2; assay: Antiproliferative activity against human Caco-2 cells assessed as inhibition of cell proliferation incubated for 3 days by CellTiter-Glo Luminescent Cell Viability Assay; format: functional, cell-based; conditions: Caco-2, 72 h
How it was run: (§1)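 Cancer cell lines seeded in 384-well plates on day 1; compound added on day 2 and left for 3 days. On day 5 all medium was aspirated, and viable cells were quantified by CellTiter-Glo luminescence, which measures cellular ATP. Dose-dependent effects on proliferation were determined.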

[2] = tested on: DLD-1; assay: Antiproliferative activity against human DLD-1 cells assessed as inhibition of cell proliferation incubated for 3 days by CellTiter-Glo Luminescent Cell Viability Assay; format: functional, cell-based; conditions: DLD-1, 72 h; how it was run: as §1
[3] = tested on: LS-123; assay: Antiproliferative activity against human LS-123 cells assessed as inhibition of cell proliferation incubated for 3 days by CellTiter-Glo Luminescent Cell Viability Assay; format: functional, cell-based; conditions: LS-123, 72 h; how it was run: as §1
[4] = tested on: NCI-H2347; assay: Antiproliferative activity against human NCI-H2347 cells assessed as inhibition of cell proliferation incubated for 3 days by CellTiter-Glo Luminescent Cell Viability Assay; format: functional, cell-based; conditions: NCI-H2347, 72 h
How it was run: (§2)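 Cells of each line were plated in 384-well plates on day 1 and exposed to compound from day 2 for 3 days. On day 5 all medium was aspirated. Viable cell number was read by CellTiter-Glo luminescence, which quantifies cellular ATP.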

[5] = tested on: HCC827; assay: Antiproliferative activity against human HCC827 cells assessed as inhibition of cell proliferation incubated for 3 days by CellTiter-Glo Luminescent Cell Viability Assay; format: functional, cell-based; conditions: HCC827, 72 h; how it was run: as §1
[6] = tested on: NCI-H1975; assay: Antiproliferative activity against human NCI-H1975 cells assessed as inhibition of cell proliferation incubated for 3 days by CellTiter-Glo Luminescent Cell Viability Assay; format: functional, cell-based; conditions: NCI-H1975, 72 h
How it was run: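 Cancer cell lines seeded in 384-well plates on day 1; compound added on day 2 and incubated 3 days. On day 5 media aspirated and viable cells quantified by ATP content using CellTiter-Glo luminescence; dose-dependent proliferation effects determined.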

[7] = tested on: NCI-H1573; assay: Antiproliferative activity against human NCI-H1573 cells assessed as inhibition of cell proliferation incubated for 3 days by CellTiter-Glo Luminescent Cell Viability Assay; format: functional, cell-based; conditions: NCI-H1573, 72 h; how it was run: as §1
[8] = tested on: NCI-H23; assay: Antiproliferative activity against human NCI-H23 cells assessed as inhibition of cell proliferation incubated for 3 days by CellTiter-Glo Luminescent Cell Viability Assay; format: functional, cell-based; conditions: NCI-H23, 72 h; how it was run: as §2
[9] = tested on: Panc1005; assay: Antiproliferative activity against human Panc1005 cells assessed as inhibition of cell proliferation incubated for 3 days by CellTiter-Glo Luminescent Cell Viability Assay; format: functional, cell-based; conditions: Panc1005, 72 h; how it was run: as §2
[10] = tested on: PaTu 8988t; assay: Antiproliferative activity against human PaTu 8988t cells assessed as inhibition of cell proliferation incubated for 3 days by CellTiter-Glo Luminescent cell viability assay; format: functional, cell-based; conditions: 72 h; how it was run: as §2
[11] = tested on: NCI-H1838; assay: Inhibition of anchorage independent cell growth in human NCI-H1838 cells incubated for 6 days by Alamar blue reagent based fluorescence plate reader analysis; format: functional; conditions: NCI-H1838, 144 h
[12] = tested on: NCI-H2087; assay: Inhibition of anchorage independent cell growth in human NCI-H2087 cells incubated for 6 days by Alamar blue reagent based fluorescence plate reader analysis; format: functional; conditions: NCI-H2087, 144 h
[13] = tested on: MCF10; assay: Antiproliferative activity against human MCF10 cells assessed as inhibition of cell proliferation incubated for 3 days by CellTiter-Glo Luminescent Cell Viability Assay; format: functional, cell-based; conditions: MCF10, 72 h; how it was run: as §1
[14] = tested on: HCC1419; assay: Antiproliferative activity against human HCC1419 cells assessed as inhibition of cell proliferation incubated for 3 days by CellTiter-Glo Luminescent Cell Viability Assay; format: functional, cell-based; conditions: HCC1419, 72 h; how it was run: as §1
[15] = tested on: MDA-MB-415; assay: Antiproliferative activity against human MDA-MB-415 cells assessed as inhibition of cell proliferation incubated for 3 days by CellTiter-Glo Luminescent Cell Viability Assay; format: functional, cell-based; conditions: MDA-MB-415, 72 h; how it was run: as §1
[16] = target: Ribosomal protein S6 kinase alpha-3 (Homo sapiens, UniProt P51812); assay: Inhibition of human RSK2 in presence of ATP relative to control; conditions: concentration not given here
Sequence of Ribosomal protein S6 kinase alpha-3 (P51812 whole entry): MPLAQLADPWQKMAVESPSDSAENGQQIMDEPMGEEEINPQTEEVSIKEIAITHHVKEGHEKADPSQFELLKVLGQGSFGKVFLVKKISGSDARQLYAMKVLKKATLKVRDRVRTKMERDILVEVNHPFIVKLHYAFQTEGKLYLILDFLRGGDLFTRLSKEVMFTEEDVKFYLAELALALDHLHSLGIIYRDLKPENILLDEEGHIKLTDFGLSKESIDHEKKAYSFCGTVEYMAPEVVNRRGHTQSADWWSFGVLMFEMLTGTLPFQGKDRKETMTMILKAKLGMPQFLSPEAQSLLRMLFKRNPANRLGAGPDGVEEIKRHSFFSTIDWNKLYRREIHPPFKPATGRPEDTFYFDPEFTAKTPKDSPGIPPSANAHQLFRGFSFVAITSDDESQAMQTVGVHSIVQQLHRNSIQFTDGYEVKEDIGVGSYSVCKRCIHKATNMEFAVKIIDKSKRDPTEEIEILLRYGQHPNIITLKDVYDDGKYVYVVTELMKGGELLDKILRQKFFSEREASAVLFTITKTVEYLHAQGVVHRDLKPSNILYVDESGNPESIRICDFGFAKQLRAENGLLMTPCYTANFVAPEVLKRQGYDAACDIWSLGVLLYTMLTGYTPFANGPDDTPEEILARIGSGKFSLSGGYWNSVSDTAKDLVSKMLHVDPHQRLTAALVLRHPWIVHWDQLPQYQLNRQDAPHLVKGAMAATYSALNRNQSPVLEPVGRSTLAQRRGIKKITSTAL

[17] = target: Serine/threonine-protein kinase Chk2 (Homo sapiens, UniProt O96017); assay: Inhibition of human CHK2 assessed as inhibition constant in presence of ATP
Sequence of Serine/threonine-protein kinase Chk2 (O96017 whole entry): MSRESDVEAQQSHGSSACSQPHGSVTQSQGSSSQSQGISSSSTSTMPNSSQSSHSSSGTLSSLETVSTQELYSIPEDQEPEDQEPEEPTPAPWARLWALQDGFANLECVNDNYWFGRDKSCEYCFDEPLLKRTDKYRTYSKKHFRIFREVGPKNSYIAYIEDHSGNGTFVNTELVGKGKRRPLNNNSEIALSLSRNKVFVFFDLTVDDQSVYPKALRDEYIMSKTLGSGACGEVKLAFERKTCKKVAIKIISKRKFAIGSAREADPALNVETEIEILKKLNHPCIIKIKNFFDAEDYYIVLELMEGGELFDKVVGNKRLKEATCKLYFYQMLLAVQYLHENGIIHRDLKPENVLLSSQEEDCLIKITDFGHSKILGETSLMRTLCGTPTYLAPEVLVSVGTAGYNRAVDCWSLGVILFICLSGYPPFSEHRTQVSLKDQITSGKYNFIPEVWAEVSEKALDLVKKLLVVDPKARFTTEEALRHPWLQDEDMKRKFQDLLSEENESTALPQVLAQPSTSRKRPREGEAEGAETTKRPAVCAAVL

[18] = target: AMP-activated protein kinase (AMPK) alpha-1/beta-1/gamma-1 (Homo sapiens, UniProt P54619+Q13131+Q9Y478); assay: Inhibition of human AMPK alpha1/beta1/gamma1 in presence of ATP; format: protein-complex assay
Sequence of AMP-activated protein kinase (AMPK) alpha-1/beta-1/gamma-1 (P54619 whole entry): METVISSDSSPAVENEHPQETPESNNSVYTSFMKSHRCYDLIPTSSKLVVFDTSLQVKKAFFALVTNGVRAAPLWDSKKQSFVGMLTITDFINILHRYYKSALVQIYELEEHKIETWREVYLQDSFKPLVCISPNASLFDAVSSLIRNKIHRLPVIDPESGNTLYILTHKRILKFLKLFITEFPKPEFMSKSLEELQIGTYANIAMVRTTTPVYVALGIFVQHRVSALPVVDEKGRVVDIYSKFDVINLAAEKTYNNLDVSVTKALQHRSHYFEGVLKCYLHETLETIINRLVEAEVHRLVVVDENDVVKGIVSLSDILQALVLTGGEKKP
Sequence of AMP-activated protein kinase (AMPK) alpha-1/beta-1/gamma-1 (Q9Y478 whole entry): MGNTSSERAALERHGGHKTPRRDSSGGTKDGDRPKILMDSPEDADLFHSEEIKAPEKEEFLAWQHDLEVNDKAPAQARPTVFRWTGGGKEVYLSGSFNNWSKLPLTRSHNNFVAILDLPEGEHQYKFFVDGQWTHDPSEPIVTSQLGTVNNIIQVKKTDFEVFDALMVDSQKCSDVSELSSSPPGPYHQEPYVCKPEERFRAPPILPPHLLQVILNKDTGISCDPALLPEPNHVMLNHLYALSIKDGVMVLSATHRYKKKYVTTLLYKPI
Sequence of AMP-activated protein kinase (AMPK) alpha-1/beta-1/gamma-1 (Q13131 whole entry): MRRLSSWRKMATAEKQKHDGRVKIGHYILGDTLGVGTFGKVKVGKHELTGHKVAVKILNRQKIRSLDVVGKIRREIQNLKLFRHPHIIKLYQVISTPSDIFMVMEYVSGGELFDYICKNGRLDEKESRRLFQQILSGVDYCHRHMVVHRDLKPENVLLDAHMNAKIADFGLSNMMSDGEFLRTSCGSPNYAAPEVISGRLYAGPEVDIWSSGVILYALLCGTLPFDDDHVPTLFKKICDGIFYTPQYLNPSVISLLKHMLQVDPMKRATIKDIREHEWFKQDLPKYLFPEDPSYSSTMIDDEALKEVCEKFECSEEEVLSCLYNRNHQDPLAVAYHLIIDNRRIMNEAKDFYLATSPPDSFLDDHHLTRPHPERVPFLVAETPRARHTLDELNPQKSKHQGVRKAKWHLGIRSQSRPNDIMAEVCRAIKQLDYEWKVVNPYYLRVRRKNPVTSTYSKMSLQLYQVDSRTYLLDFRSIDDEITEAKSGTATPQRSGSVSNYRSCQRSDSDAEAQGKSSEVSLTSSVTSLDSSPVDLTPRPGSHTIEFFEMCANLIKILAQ

[19] = target: Ribosomal protein S6 kinase alpha-1 (Homo sapiens, UniProt Q15418); assay: Inhibition of human RSK1 in presence of ATP by cellular assay
Sequence of Ribosomal protein S6 kinase alpha-1 (Q15418 whole entry): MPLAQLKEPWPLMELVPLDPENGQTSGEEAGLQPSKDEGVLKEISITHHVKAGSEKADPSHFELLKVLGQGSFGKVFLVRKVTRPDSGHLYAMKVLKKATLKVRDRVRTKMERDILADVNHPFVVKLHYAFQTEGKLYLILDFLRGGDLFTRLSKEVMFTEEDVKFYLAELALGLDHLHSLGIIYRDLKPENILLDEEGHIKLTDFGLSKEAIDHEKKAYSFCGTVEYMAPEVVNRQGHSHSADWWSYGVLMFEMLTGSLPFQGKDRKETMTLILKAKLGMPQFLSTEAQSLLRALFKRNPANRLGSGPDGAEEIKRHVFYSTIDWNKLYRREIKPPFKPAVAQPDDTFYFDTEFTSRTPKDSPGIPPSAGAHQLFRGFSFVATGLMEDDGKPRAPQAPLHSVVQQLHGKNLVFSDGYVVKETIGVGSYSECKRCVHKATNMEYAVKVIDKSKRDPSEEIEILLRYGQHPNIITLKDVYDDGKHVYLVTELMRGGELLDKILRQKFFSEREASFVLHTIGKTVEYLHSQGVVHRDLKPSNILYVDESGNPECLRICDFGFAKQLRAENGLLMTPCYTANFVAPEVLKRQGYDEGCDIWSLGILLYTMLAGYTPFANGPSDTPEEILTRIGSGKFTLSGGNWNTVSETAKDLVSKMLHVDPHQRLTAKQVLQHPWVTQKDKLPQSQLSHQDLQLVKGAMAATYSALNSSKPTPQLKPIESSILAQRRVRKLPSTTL

[20] = target: Tyrosine-protein kinase Yes (Homo sapiens, UniProt P07947); assay: Inhibition of human YES1 in presence of ATP by cellular assay
Sequence of Tyrosine-protein kinase Yes (P07947 whole entry): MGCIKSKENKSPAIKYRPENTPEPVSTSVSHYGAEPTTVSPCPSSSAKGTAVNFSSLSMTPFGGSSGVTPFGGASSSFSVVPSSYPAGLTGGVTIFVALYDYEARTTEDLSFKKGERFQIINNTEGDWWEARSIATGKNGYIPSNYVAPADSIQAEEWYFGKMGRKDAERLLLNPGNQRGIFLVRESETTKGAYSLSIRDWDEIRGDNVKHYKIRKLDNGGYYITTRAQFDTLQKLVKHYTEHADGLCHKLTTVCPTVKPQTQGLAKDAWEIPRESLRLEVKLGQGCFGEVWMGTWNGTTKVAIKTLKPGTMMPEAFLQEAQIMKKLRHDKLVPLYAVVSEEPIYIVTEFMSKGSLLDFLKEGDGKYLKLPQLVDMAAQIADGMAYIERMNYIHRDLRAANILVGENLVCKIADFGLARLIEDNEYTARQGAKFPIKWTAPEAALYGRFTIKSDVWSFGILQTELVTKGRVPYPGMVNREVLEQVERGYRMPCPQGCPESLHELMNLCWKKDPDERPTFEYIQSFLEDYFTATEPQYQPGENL

[21] = target: T1, cGMP-dependent protein kinase 1 (Homo sapiens, UniProt Q13976); assay: Inhibition of human PRKG1 in presence of ATP by cellular assay
T1 sequence (Q13976 whole entry): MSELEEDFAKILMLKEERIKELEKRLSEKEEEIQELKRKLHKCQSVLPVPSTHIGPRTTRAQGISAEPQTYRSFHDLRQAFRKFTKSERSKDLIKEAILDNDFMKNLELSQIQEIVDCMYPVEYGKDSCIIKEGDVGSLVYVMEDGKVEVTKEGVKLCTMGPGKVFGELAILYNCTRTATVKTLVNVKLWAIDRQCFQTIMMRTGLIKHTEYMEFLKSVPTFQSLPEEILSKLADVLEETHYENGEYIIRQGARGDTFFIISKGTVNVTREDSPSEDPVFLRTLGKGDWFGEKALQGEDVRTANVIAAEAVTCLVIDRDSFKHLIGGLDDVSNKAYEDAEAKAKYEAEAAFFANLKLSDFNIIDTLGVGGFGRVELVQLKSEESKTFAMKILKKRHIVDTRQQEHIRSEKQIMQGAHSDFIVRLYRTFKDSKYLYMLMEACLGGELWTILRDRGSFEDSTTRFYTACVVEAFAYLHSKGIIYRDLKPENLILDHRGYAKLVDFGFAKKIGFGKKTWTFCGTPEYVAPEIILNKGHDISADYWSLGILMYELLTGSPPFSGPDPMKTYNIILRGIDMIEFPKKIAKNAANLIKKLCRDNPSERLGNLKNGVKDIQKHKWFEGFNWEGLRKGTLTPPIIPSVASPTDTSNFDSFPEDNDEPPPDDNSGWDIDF

[22] = target: Protein kinase C gamma type (Homo sapiens, UniProt P05129); assay: Inhibition of human PKCgamma in presence of ATP by cellular assay
[23] = tested on: HCT-116; assay: Induction of cell cycle arrest in human HCT-116 cells assessed as accumulation of cells at G2/M phase at 100 nM measured after 48 hrs by fluorescence activated cell sorter analysis (reference value: 19.78%); format: functional
[24] = tested on: HCT-116; assay: Antitumor activity against human HCT-116 cells xenografted in nude mouse assessed as tumor growth inhibition at 15 mg/kg, po administered twice daily for 9 to 18 days relative to control; format: functional; conditions: time 9-18 day, read-out: TGI

- IC50 [1]: 10000 nM
- IC50 [2]: 10000 nM
- IC50 [4]: 2 nM
- IC50 [5]: 9.2 nM
- IC50 [6]: 17 nM
- IC50 [7]: 22 nM
- IC50 [8]: 25 nM
- IC50 [9]: 67 nM
- IC50 [11]: 9.59 nM
- IC50 [12]: 1.36 nM
- IC50 [14]: 0.79 nM
- IC50 [15]: 36 nM
- inhibition [16]: 101%
- Ki [17]: 3 nM
- IC50 [18]: 1 nM
- IC50 [19]: 543 nM
- IC50 [20]: 612 nM
- IC50 [21]: 3370 nM
- IC50 [22]: 4740 nM
Compound: Cc1nc(Nc2n[nH]c3c2CN(C(=O)N[C@H](CN(C)C)c2ccccc2)C3(C)C)c2sccc2n1 [PF-03758309]
- IC50 [3]: 10000 nM
- IC50 [10]: 73 nM
- IC50 [13]: 0.21 nM
- Activity [23]: 23.08%
- inhibition in vivo at 15 mg/kg [24]: 79%
